The values that follow come from paper PMC6750927 (Science Advances, 2019).

pIC50, pKd: −log10 of the molar value.

One test addresses Hsp90-Cdc37 PPI (Homo sapiens, UniProt P07900). Put plainly: Hsp90-Cdc37 HTRF assay. In kind it is binding. As to conditions: dose-dependent. The procedure, abridged: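 His-tagged Hsp90 and GST-tagged Cdc37 premixed at 80 nM final in PBS with 200 mM KF, pH 7.4. Twofold dilutions of test compound (seven concentrations) added for 1 h at 37°C. HTRF read at excitation 320 nm, emission 665 and 620 nm; ratio = (665/620) × 10,000. n = 3 wells, from three independent experiments.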
A general note: In TR-FRET formats the signal depends on donor and acceptor labels being close together.

A further test concerns the target Hsp90 ATPase activity (Homo sapiens, UniProt P07900). Kind of test: Hsp90 ATPase assay. In kind it is biochemical. The procedure, abridged: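 Hsp90 ATPase measured with an ADP Hunter Plus kit at 37°C. Compound, Hsp90 (5 μM as added) and ATP (100 μM as added) combined in equal parts for 1 h. Background taken without protein or compound; protein alone set as 100% activity. n = 3 wells, from three independent experiments.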

The next test deals with Hsp90 ATP binding site (Homo sapiens, UniProt P07900). Kind of test: ATP binding site competitive FP assay. In a few lines:
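Competition for the Hsp90 ATP site by fluorescence polarization with a fluorescein isothiocyanate–geldanamycin probe. Read at excitation 485 nm and emission 535 nm. Inhibition rate derived by a previously reported method. n = 3 wells, from three independent experiments.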

The target of the next test is Cdc37 Q208A mutant (UniProt Q16543). Kind of test: ITC. A general note: ITC needs no label: the signal is the heat of the interaction.
Another test concerns the target Cdc37 R246A mutant (UniProt Q16543). Put plainly: ITC.
Another test addresses Cdc37, wild type (UniProt Q16543). Kind of test: ITC.

Chain of Cdc37, wild type (Q16543 whole entry): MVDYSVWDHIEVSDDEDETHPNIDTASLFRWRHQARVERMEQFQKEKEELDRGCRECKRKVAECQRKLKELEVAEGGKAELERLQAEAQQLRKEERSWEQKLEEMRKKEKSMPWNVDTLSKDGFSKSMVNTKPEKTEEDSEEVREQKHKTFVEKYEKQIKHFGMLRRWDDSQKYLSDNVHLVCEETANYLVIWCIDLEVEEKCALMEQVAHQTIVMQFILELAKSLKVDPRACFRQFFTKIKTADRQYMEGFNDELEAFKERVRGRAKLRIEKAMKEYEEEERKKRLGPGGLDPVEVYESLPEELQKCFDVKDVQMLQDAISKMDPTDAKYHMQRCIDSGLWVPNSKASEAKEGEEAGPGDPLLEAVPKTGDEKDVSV
Chain of Cdc37 R246A mutant (Q16543 whole entry R246A): as the sequence (Q16543 whole entry) above, with R246A counted along it
Chain of Cdc37 Q208A mutant (Q16543 whole entry Q208A): as the sequence (Q16543 whole entry) above, with Q208A counted along it

The pIC50 is the negative decadic logarithm of the IC50, by convention in mol/L. A lower pIC50 goes with a high IC50. Turning to `CC(C)c1cc(C(=O)N2Cc3ccc(CN4CCN(C)CC4)cc3C2)c(O)cc1O` [AT13387], at Hsp90-Cdc37 PPI, the “inhibition of Hsp90-Cdc37 binding (IC50)” value is reported as “no activity”. Further, the values for the pIC50 against Hsp90 ATPase activity and on Hsp90 ATP binding site were 6.80 and 7.92, respectively.
In general, pKd refers to the Kd on a negative log10 scale, so that one unit is a factor of ten. Higher therefore signals a low Kd. In the case of “Heat shock protein 90 (Hsp90), wild type, His-tagged (from UniProt P07900 1-732) (natural protein)”, the pKd with Cdc37 Q208A mutant is 5.45; with Cdc37 R246A mutant, 5.22; with Cdc37, wild type, 5.66.
Turning to “Hsp90 R46A mutant (from UniProt P07900 1-732) (natural protein)”, the pKd with Cdc37, wild type is 5.05.
Same read-out and setting: the figure for “Hsp90 Y61A mutant (from UniProt P07900 1-732) (natural protein)” is 5.16.
